Measurements published in PMC10633881 (ACS Omega, 2023).
Residues, ends and D or L forms follow the SMILES beside them. No end group written: not given here.

Columns and labels:
K562 cells [1] = assay: LDH leakage assay; format: cell-based, human; conditions: 10 μM peptide, 24 h, serum-free medium
Method in brief: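 K562 cells were seeded in 96-well plates for 24 h, then incubated 24 h with peptide in serum-free medium using a kit. Plates were spun at 400g for 5 min. Supernatant was mixed with LDH detection solution and shaken 30 min at room temperature, then read at 490 nm. Untreated wells = no leakage; LDH-releasing reagent = 100% leakage.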

[2] = system: cancer cells and murine fibroblasts; conditions: read-out: antiproliferative activity IC50 values; against cancer cells and murine fibroblasts; cited from earlier work
Serum stability assay = format: in vitro ADME; conditions: peptide solution (10 mM), 37 °C, supernatant analysed by RP-HPLC
K562 cells [3] = assay: Cell viability, CCK-8 method; format: cell-based, human; conditions: 10 μM peptide, 24 h, CCK8
Method in brief: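 K562 cells (IMDM, 10% FBS, 37 °C, 5% CO2) were seeded at 5×10^3 cells/well in 96-well plates. After 24 h, IMDM containing peptide was added without removing the medium. After 24 h at 37 °C, viability was read by CCK-8.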

MCF-7 cells = assay: Cell viability, CCK-8 method; format: cell-based, human; conditions: 10 μM peptide, 24 h, CCK8
Method in brief: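 MCF-7 cells (MEM, 10% FBS, 37 °C, 5% CO2) were seeded at 5×10^3 cells/well in 96-well plates. After 24 h, the medium was removed and replaced with MEM containing peptide. After 24 h at 37 °C, viability was read by CCK-8.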

Compound	LDH leakage (cell membrane destruction) (K562 cells [1])	IC50 [2]	peptide degraded after incubation in 10% serum for 1 h (Serum stability assay)	anticancer activity in the preliminary screening, compared with F1, K562 cells (K562 cells [3])	anticancer activity in the preliminary screening, compared with F1, MCF-7 cells (MCF-7 cells)
FIGTLIPLALGALTKLFK-NH2 [F1, Figainin 1, reference compound]	destroyed cell membranes	10.5 to 13.7 µM			
CCCCCCCCCC(=O)N[C@@H](Cc1ccccc1)C(=O)N[C@H](C(=O)NCC(=O)N[C@H](C(=O)N[C@@H](CC(C)C)C(=O)N[C@H](C(=O)N1CCC[C@H]1C(=O)N[C@@H](CC(C)C)C(=O)N[C@@H](C)C(=O)N[C@@H](CC(C)C)C(=O)NCC(=O)N[C@@H](C)C(=O)N[C@@H](CC(C)C)C(=O)N[C@H](C(=O)N[C@@H](CCCCN)C(=O)N[C@@H](CC(C)C)C(=O)N[C@@H](Cc1ccccc1)C(=O)N[C@@H](CCCCN)C(N)=O)[C@@H](C)O)[C@@H](C)CC)[C@@H](C)O)[C@@H](C)CC [A-10] (HELM PEPTIDE1{[CCCCCCCCCC(=O)[*:2]].F.I.G.T.L.I.P.L.A.L.G.A.L.T.K.L.F.K.[am]}$$$$V2.0)	stronger than that of F1		hardly degraded	strongest anticancer activity	strongest anticancer activity
